BB579 growth dn: yeast BB579 growth reduction in restrictive medium. inhibition, % at 10 µM. S. cerevisiae BB579 growth, OD615, 48 h. 0.51% of 140,000 active. AID 804;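 active = inhibition above a set limit, 3 SD over the mean compound inhibition, cut at about 44% in these data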
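Material: Saccharomyces cerevisiae DeaD strain BB579, replicative lifespan model yeast; buffer or medium: CSMM-D restrictive synthetic medium containing dextrose (glucose); compound: 10 µM single dose, DMSO 0.25%; timing: 48 h compound exposure at 30 °C after 4 h preincubation; signal: turbidity as optical density at 615 nm; benchmarks: positive control amphotericin B 10 µg/mL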
RAM inhibit: inhibitors of the yeast RAM network; S. cerevisiae dse1pr::URA3 reporter, 5-FOA growth OD615, 2 d; analog-sensitive cbk1-as2 kinase mutant strain; inhibition, % at 50 µM; 1.8% of 190,000 active;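 active = inhibition above a set limit, 3 SD over mean compound inhibition, cut at about 8.4% in these data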;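 also: 0% = DMSO-only wells with no growth and 100% = 10 µM 1-NA-PP1 full growth; inhibition rescues growth on 5-FOA so higher OD means more RAM inhibition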
Measles CPE: protection of cells from measles virus; Measles virus-infected cells, CPE protection, absorbance; protection (pct of control), % at 4 µM; 1.5% of 140,000 active; in the data active = protection mostly above about 24%, no sharp cut-off; inactive = mostly below about 26%
Yeast life ext: extends the lifespan of yeast. S. cerevisiae growth with nicotinamide, OD615; deaD strain in restrictive glucose medium. inhibition of the nicotinamide effect, % at 10 µM. 0.68% of 130,000 active. AID 775;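 active = inhibition above a set limit, placed 3 SD over the median of all compounds, cut at about 26% in these data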;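 also: 0% = nicotinamide-treated wells and 100% = cells grown without nicotinamide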
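Measured by: optical density (absorbance) at 615 nm; System: modified budding yeast, DeaD strain; Medium: restrictive CSMM-D dextrose medium; Timing: 4 h preincubation then 48 h treatment at 30 °C.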
sdo1 growth: restores growth of sdo1-depleted yeast. S. cerevisiae sdo1-depleted JHY4D growth rescue, OD600 30 h; stronger effect = higher value; pdr5 snq2 efflux-pump mutant strain. z-score at 10 µM. 0.21% of 140,000 active. AID 817;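 active = z-score above 3 at both the 24 hr and the 30 hr optical density reads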;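 also: z-score against mean and SD of all compound wells on the same plate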
Starred values were filed as active, the others as inactive; nt = no result given. Most compounds without a hit are left out; they make up all but 3.8% or so of the library.

SMILES	BB579 growth dn	RAM inhibit	Measles CPE	Yeast life ext	sdo1 growth
CCC(C)NC(=O)c1cc(CC(C)C)on1 (stereo not given)	2	1	54*	0	-0.46
Clc1ccc(C2=Nn3c(nnc3-c3cc(-c4ccccc4)n[nH]3)SC2)cc1	-72	9.1*	5	-17	-0.97
CC(C)=NNc1nc2c(c(=O)n(C)c(=O)n2C)n1CCc1ccccc1	nt	2	nt	nt	nt
CC(c1ccco1)N(C(=O)c1ccccc1NS(=O)(=O)c1cc([N+](=O)[O-])ccc1Cl)c1ccccn1 (stereo not given)	-29	3	4	59*	-1.1
O=C(Cn1nnc(-c2ccccc2F)n1)Nc1ccc(S(=O)(=O)NC2CCCC2)cc1	4	2	35*	-10	1.8
Cc1cc(C(=O)COC(=O)c2ccccc2O)c(C)n1Cc1cccs1	-48	9.0*	22	-13	0.38
CC(C)CN(CC(C)C)C(=O)CC(=O)NC(=O)c1ccc(Cl)cc1	-8	0	3	-5	-0.2
Cc1ccc(Sc2ncccc2COC(=O)Nc2ccccc2)cc1	-48	9.2*	5	-21	-1.3
CCCCCCNC(=O)C(C#N)c1nc2ccccc2nc1N1CCOCC1 (stereo not given)	-44	9.7*	47*	-9	-0.9
CCCCNc1nc(=S)n(-c2ccccc2)c(C)c1C(C)=O	nt	1	nt	nt	nt
O=C1c2ccccc2C(Nc2ccc3c(c2)OCCO3)N1c1ccccn1 (stereo not given)	-15	1	3	36*	-0.66
CCC(C(=O)OCC(=O)Nc1cccc(C(C)=O)c1)c1ccccc1 (stereo not given)	nt	3	nt	nt	nt
O=C(CCc1ccccc1)NNC(=S)NC(=O)c1ccccc1	69*	-1	3	-12	-1.8
NC(=S)N/N=C\c1c(OCc2ccccc2Cl)ccc2ccccc12	nt	4	nt	nt	nt
Cc1cc(C)c(OCC(=O)Nc2nnc(-c3ccco3)o2)c(C)c1	nt	4	nt	nt	nt
Cc1cc(O)c(/C=N/Nc2ccc(Cl)cc2)c(=O)o1	97*	2	1	-28	-2.1
Cc1ccc(SCC(=O)OCn2nnc3ccccc3c2=O)cc1C	-8	0	26	8	0.39
O=C(/C=C/c1ccc(O)cc1)c1ccc(O)cc1O	-40	1	4	-3	-0.56
Cc1c([N+](=O)[O-])c(C(=O)N2CCCC2)nn1C	-51	1	69*	1	0.56
Cc1ccccc1NC(=O)CSc1nc(COc2ccccc2)nc2ccccc12	6	9.7*	6	-10	-0.72
C/C(=N/NC(=O)CNS(=O)(=O)c1ccc(C)cc1)c1cccc([N+](=O)[O-])c1	nt	1	nt	nt	nt
CC(=O)c1ccc(NC(=O)Nc2ccc3c(c2)N(C)C(=O)CS3)cc1	-8	2	14	-3	-0.07
COc1ccccc1NC(=O)CCC(=O)O	-26	2	71*	-11	0.05
Cc1ccc(-c2nn(-c3ccccc3)cc2/C=C(\C#N)C(=O)NCc2ccccc2)cc1	-24	6	3	2	0.98
COC(=O)C1=C(C(=O)OC)C(c2cc(Cl)ccc2O)c2sc(=O)[nH]c2S1 (stereo not given)	-39	1	23	49	-1.2
SMILES	BB579 growth dn	RAM inhibit	Measles CPE	Yeast life ext	sdo1 growth
CC(C)CCn1nnnc1CN1CCN(c2ccccc2)CC1	nt	1	nt	nt	nt
O=C(c1cccs1)n1nc(-c2ccccc2)nc1NCc1ccc(F)cc1	5	8.6*	7	7	-0.97
O=C(Cc1ccccc1)Nc1ccccc1C(=O)N1CCCCCC1	nt	0	nt	nt	nt
CC(C)NC(=O)c1ccccc1-c1nc(-c2ccccc2Cl)no1	-57	0	15	-9	0.5
CS(=O)(=O)N1CCc2cc(-c3csc(NC(=O)Cc4ccccc4)n3)ccc21	-46	1	118*	nt	-1.4
CC(C)=CC(=O)OCC(=O)Nc1ccccc1Cl	-66	2	81*	-10	0.67
CCCNC(=O)c1c[nH]c2ccc(S(=O)(=O)N(C)c3ccc(OCC)cc3)cc2c1=O	3	4	12	-4	0.77
CCOc1ccccc1Nc1nc(N)nc(CSc2nccc(C)n2)n1	-7	1	24*	-17	-0.38
